Experimental data taken from ChEMBL document CHEMBL4251648, “Synthesis and bioevaluation and doking study of 1H-pyrrolo[2,3-b]pyridine derivatives bearing aromatic hydrazone moiety as c-Met inhibitors” (Eur J Med Chem, 2018).

Assays:
HepG2 = assay: Antiproliferative activity against human HepG2 cells after 72 hrs by MTT assay; format: functional, cell-based
In short: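 Cells grown in MEM with 10% FBS. About 4×10³ cells per well, pre-incubated 24 h at 37°C in 5% CO₂. Compound added at final concentrations, then 72 h. MTT added at 5 µg/mL final for 4 h at 37°C. Formazan dissolved in DMSO and read at 492 nm against 630 nm reference. Tested three times; IC50 taken as the average of […] determinations.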

A549 = assay: Antiproliferative activity against human A549 cells after 72 hrs by MTT assay; format: functional, cell-based
In short: (§1)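 Cells grown in MEM with 10% FBS. About 4×10³ cells per well, pre-incubated 24 h at 37°C in 5% CO₂. Compound added at final concentrations, then 72 h. MTT added at 5 µg/mL final for 4 h at 37°C. Tested three times; IC50 taken as the average of […] determinations.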

PC-3 = assay: Antiproliferative activity against human PC3 cells after 72 hrs by MTT assay; format: functional, cell-based; in short: as §1
MCF7 = assay: Antiproliferative activity against human MCF7 cells after 72 hrs by MTT assay; format: functional, cell-based; in short: as §1
[1] = molecular target: Vascular endothelial growth factor receptor 2 (Homo sapiens, UniProt P35968); assay: Inhibition of VEGFR2 (unknown origin)
[2] = molecular target: Epidermal growth factor receptor (Homo sapiens, UniProt P00533); assay: Inhibition of EGFR (unknown origin)
[3] = molecular target: T1, Receptor-type tyrosine-protein kinase FLT3 (Homo sapiens, UniProt P36888); assay: Inhibition of FLT3 (unknown origin)
T1 sequence (P36888 whole entry): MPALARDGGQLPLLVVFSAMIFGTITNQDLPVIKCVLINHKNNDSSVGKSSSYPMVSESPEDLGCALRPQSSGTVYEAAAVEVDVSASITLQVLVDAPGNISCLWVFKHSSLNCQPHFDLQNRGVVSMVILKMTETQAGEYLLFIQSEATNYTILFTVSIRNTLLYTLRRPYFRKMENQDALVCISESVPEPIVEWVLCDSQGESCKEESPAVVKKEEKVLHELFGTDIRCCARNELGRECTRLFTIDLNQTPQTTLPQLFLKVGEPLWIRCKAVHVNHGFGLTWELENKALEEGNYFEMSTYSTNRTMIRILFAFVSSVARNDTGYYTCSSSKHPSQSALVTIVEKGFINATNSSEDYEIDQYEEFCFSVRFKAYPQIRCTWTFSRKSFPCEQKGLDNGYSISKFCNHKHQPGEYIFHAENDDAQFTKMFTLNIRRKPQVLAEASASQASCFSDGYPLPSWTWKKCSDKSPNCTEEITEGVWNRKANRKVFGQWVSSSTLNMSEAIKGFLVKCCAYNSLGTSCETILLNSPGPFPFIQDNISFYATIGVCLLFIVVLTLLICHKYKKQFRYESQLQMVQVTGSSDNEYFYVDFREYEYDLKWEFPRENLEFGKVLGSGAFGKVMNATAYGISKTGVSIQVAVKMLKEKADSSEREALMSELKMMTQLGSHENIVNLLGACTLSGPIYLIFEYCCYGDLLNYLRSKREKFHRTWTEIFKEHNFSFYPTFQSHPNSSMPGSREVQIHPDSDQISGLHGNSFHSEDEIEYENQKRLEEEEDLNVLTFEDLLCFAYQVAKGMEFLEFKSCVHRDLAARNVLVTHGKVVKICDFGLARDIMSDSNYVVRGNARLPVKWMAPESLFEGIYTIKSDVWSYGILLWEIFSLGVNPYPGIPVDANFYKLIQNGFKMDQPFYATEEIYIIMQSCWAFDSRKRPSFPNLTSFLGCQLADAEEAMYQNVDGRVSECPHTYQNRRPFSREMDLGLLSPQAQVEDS

[4] = molecular target: Hepatocyte growth factor receptor (Homo sapiens, UniProt P08581); assay: Inhibition of c-Met (unknown origin) using FAM-labeled peptide substrate after 10 mins by mobility shift assay
[5] = Homo sapiens, HepG2, 72 h, read-out: IC50
[6] = Homo sapiens, A549, 72 h, read-out: IC50
[7] = Homo sapiens, PC-3, 72 h, read-out: IC50
[8] = Homo sapiens, MCF7, 72 h, read-out: IC50

Sequence of Hepatocyte growth factor receptor (P08581 whole entry): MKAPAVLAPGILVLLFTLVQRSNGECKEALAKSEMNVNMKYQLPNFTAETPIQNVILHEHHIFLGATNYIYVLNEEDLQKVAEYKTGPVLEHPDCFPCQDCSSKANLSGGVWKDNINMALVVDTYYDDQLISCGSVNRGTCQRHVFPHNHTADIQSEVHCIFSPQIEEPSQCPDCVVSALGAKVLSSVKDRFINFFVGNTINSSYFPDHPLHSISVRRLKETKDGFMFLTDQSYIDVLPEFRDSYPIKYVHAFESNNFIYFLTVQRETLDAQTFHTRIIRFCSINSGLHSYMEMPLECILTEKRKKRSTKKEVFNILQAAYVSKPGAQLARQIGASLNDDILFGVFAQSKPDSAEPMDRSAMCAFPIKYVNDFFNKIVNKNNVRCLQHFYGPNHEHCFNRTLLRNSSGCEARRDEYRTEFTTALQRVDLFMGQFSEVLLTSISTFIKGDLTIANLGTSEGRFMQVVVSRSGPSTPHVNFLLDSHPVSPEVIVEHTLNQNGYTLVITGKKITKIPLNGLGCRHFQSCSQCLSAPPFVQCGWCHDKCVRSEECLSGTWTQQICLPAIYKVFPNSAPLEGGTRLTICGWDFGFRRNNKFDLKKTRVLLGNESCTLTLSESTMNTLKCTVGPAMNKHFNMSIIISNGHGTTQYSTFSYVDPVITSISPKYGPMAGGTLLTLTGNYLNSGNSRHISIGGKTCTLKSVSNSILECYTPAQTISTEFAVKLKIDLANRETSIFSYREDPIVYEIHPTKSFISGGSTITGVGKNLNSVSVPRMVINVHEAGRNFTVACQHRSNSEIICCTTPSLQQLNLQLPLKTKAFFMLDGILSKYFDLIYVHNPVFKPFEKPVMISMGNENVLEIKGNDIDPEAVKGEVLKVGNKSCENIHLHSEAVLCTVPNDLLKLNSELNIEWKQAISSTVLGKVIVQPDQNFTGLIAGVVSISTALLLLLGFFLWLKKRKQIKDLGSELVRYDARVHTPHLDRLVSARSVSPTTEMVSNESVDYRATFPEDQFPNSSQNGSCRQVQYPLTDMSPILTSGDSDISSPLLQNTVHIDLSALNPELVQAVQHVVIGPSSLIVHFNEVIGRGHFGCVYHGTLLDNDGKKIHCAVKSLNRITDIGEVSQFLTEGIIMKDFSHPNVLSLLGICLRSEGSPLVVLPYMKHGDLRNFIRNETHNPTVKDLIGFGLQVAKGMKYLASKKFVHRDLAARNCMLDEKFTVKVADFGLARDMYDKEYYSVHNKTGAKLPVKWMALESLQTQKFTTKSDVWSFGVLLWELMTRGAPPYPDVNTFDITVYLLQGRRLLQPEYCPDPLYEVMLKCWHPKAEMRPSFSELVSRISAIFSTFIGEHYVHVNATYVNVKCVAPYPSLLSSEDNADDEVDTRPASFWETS
Sequence of Epidermal growth factor receptor (P00533 whole entry): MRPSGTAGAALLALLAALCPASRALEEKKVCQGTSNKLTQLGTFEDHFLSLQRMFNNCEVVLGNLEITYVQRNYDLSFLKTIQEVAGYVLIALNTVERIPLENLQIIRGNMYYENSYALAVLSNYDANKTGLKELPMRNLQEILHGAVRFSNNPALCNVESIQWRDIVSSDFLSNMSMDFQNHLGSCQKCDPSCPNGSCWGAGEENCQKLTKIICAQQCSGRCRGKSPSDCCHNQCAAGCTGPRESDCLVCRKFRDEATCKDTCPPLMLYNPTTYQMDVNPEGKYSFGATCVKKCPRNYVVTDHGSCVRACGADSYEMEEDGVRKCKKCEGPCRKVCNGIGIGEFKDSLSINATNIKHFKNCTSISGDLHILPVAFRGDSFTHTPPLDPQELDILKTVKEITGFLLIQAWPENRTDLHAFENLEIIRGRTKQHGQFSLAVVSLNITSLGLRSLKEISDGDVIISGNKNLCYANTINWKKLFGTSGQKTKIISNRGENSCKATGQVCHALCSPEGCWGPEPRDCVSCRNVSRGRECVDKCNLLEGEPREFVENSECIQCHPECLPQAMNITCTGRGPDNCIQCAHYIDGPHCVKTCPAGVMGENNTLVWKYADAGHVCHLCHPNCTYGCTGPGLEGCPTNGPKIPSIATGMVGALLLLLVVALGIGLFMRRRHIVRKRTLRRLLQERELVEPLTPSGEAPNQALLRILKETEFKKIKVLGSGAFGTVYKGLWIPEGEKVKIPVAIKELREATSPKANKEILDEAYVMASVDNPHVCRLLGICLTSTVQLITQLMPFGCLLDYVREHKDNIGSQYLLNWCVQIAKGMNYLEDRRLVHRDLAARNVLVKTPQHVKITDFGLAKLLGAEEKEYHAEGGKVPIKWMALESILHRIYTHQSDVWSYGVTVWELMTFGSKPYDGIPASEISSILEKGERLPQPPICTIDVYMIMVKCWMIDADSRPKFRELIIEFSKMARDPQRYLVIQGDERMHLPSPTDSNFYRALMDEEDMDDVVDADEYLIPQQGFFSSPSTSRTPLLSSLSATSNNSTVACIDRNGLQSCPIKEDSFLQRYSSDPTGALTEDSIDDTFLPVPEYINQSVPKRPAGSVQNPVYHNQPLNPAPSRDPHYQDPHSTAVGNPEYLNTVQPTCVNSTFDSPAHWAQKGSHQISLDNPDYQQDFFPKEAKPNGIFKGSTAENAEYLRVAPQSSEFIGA
Sequence of Vascular endothelial growth factor receptor 2 (P35968 whole entry): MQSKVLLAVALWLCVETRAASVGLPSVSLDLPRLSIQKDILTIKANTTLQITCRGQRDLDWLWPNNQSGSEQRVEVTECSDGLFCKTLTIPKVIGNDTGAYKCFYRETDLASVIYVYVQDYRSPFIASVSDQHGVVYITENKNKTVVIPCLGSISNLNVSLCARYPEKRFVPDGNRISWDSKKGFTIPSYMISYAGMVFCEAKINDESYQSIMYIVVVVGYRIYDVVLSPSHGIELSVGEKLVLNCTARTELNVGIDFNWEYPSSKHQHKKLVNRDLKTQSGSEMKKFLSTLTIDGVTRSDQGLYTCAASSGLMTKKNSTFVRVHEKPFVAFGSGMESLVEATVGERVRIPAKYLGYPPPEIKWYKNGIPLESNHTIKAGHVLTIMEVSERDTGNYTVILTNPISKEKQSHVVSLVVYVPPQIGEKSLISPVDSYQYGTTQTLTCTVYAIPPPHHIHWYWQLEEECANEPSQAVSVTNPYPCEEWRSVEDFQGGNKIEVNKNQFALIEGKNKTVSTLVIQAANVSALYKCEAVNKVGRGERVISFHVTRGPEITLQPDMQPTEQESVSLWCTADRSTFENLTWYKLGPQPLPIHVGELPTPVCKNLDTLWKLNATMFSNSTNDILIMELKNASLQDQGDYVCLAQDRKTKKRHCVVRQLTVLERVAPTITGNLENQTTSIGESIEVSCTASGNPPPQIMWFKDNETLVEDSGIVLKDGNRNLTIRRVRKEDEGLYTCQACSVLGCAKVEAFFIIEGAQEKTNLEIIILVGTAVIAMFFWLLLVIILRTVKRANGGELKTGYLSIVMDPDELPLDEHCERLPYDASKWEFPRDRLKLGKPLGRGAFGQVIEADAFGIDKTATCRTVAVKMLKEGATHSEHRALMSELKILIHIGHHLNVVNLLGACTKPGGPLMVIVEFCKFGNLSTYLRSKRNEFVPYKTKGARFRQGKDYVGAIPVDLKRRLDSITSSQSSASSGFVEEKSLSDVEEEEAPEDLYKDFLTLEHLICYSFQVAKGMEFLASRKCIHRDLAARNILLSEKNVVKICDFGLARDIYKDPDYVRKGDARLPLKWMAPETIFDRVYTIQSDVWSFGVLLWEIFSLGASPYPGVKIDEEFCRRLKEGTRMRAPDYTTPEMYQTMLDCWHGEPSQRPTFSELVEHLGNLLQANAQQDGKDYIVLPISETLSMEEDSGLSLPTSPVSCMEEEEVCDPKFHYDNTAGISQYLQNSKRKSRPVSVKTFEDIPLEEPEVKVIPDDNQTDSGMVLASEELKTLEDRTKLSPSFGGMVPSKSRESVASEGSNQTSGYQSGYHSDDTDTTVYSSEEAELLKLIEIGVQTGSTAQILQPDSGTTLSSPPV

Compound	IC50 (HepG2; [5]) [µM]	IC50 (A549; [6]) [µM]	IC50 (PC-3; [7]) [µM]	IC50 (MCF7; [8]) [µM]	further results
O=C(N/N=C/c1cccc(Cl)c1Cl)Nc1ccc(Oc2ccnc3[nH]ccc23)cc1	–	–	–	–	IC50 (HepG2; hepg2): Not Active; IC50 (A549; a549): Not Active; IC50 (PC-3; pc-3): Not Active; IC50 (MCF7; mcf7): Not Active
CC(C)(C)c1cc(/C=N/NC(=O)Nc2ccc(Oc3ccnc4[nH]ccc34)c(F)c2)cc(C(C)(C)C)c1O	7.22	13.6	10.4	0.84	–
N#Cc1ccc(/C=N/NC(=O)Nc2ccc(Oc3ccnc4[nH]ccc34)c(F)c2)cc1	0.85	1.36	9.03	–	IC50 (MCF7; mcf7): Not Active
CN1CCN(CCCn2cccc2/C=N/NC(=O)Nc2ccc(Oc3ccnc4[nH]ccc34)c(F)c2)CC1	2.74	2.2	2.19	3.74	–
O=C(N/N=C/c1cccn1CCN1CCOCC1)Nc1ccc(Oc2ccnc3[nH]ccc23)c(F)c1	11.9	3.41	2.45	–	–
O=C(N/N=C/c1ccc(F)cc1)Nc1ccc(Oc2ccnc3[nH]ccc23)cc1	3.43	1.43	7.49	3.72	–
O=C(N/N=C/c1ccc(F)cc1)Nc1ccc(Oc2ccnc3[nH]ccc23)c(F)c1	3.88	0.68	2.33	0.8	–
O=C(N/N=C/c1ccc(Br)cc1)Nc1ccc(Oc2ccnc3[nH]ccc23)cc1	1	0.64	–	–	IC50 (PC-3; pc-3): Not Active; IC50 (MCF7; mcf7): Not Active
O=C(N/N=C/c1cccc([N+](=O)[O-])c1)Nc1ccc(Oc2ccnc3[nH]ccc23)c(F)c1	5.18	3.64	5.14	–	IC50 (MCF7; mcf7): Not Active
CN(C)CCn1cccc1/C=N/NC(=O)Nc1ccc(Oc2ccnc3[nH]ccc23)cc1	–	–	3.93	–	IC50 (HepG2; hepg2): Not Active; IC50 (A549; a549): Not Active
O=C(N/N=C/c1ccc(O)cc1)Nc1ccc(Oc2ccnc3[nH]ccc23)cc1	32.2	1.91	4.92	5.8	–
O=C(N/N=C/c1cccn1CCN1CCOCC1)Nc1ccc(Oc2ccnc3[nH]ccc23)cc1	9.94	3.88	1.65	–	–
CN1CCN(CCCn2cccc2/C=N/NC(=O)Nc2ccc(Oc3ccnc4[nH]ccc34)cc2)CC1	2.76	1.64	3.74	4.28	–
O=C(N/N=C/c1ccccc1)Nc1ccc(Oc2ccnc3[nH]ccc23)cc1	0.75	17.2	10.2	1.51	–
O=C(N/N=C/c1cccn1CCCN1CCCC1)Nc1ccc(Oc2ccnc3[nH]ccc23)cc1	1.42	1.3	4.29	4.53	IC50 [1]: 14.4 µM; IC50 [2]: 45 µM; IC50 [3]: 3.8 µM; IC50 [4]: 0.907 µM
O=C(N/N=C/c1ccc([N+](=O)[O-])cc1)Nc1ccc(Oc2ccnc3[nH]ccc23)cc1	4.62	2.1	28.1	15.6	–
COc1ccc(/C=N/NC(=O)Nc2ccc(Oc3ccnc4[nH]ccc34)cc2)cc1	9.74	4.3	–	–	IC50 (PC-3; pc-3): Not Active; IC50 (MCF7; mcf7): Not Active
COc1ccc(/C=N/NC(=O)Nc2ccc(Oc3ccnc4[nH]ccc34)c(F)c2)cc1	1.77	3.98	6.73	5.75	–
O=C(N/N=C/c1ccccc1)Nc1ccc(Oc2ccnc3[nH]ccc23)c(F)c1	0.64	2.5	7.94	2.38	–
O=C(N/N=C/c1ccc(O)cc1)Nc1ccc(Oc2ccnc3[nH]ccc23)c(F)c1	1.95	3.76	2.78	–	IC50 (MCF7; mcf7): Not Active

Compound	IC50 (HepG2; [5]) [µM]	IC50 (A549; [6]) [µM]	IC50 (PC-3; [7]) [µM]	IC50 (MCF7; [8]) [µM]	further results
O=C(N/N=C/c1ccc(F)cc1Cl)Nc1ccc(Oc2ccnc3[nH]ccc23)c(F)c1	1.11	0.01	0.003	7.61	–
O=C(N/N=C/c1cccn1CCCN1CCCCC1)Nc1ccc(Oc2ccnc3[nH]ccc23)c(F)c1	2.84	2.85	2.84	4.84	–
O=C(N/N=C/c1cccn1CCCN1CCOCC1)Nc1ccc(Oc2ccnc3[nH]ccc23)cc1	1.69	2.24	14.7	–	IC50 (MCF7; mcf7): Not Active
O=C(N/N=C/c1cccc(Br)c1)Nc1ccc(Oc2ccnc3[nH]ccc23)c(F)c1	0.66	2.22	4.02	0.049	–
CCN(CC)CCCn1cccc1/C=N/NC(=O)Nc1ccc(Oc2ccnc3[nH]ccc23)c(F)c1	2.14	1.21	2.95	3.39	–
O=C(N/N=C/c1cccn1CCCN1CCCC1)Nc1ccc(Oc2ccnc3[nH]ccc23)c(F)c1	3.5	2.01	3.58	4.58	–
O=C(N/N=C/c1ccc(O)cc1Br)Nc1ccc(Oc2ccnc3[nH]ccc23)cc1	–	5.08	–	–	IC50 (PC-3; pc-3): Not Active; IC50 (MCF7; mcf7): Not Active
O=C(N/N=C/c1ccc(O)cc1O)Nc1ccc(Oc2ccnc3[nH]ccc23)c(F)c1	4.55	5.84	13	48	–
CN(C)CCCn1cccc1/C=N/NC(=O)Nc1ccc(Oc2ccnc3[nH]ccc23)cc1	4.19	2.66	5.15	9.14	–
O=C(N/N=C/c1ccc(Cl)c(Cl)c1)Nc1ccc(Oc2ccnc3[nH]ccc23)c(F)c1	3.7	2.65	14.1	0.998	–
O=C(N/N=C/c1ccc([N+](=O)[O-])cc1)Nc1ccc(Oc2ccnc3[nH]ccc23)c(F)c1	3.03	0.02	0.15	4	–
O=C(N/N=C/c1cc(Br)c(O)c(Br)c1)Nc1ccc(Oc2ccnc3[nH]ccc23)c(F)c1	6.52	16.2	–	–	IC50 (PC-3; pc-3): Not Active; IC50 (MCF7; mcf7): Not Active
O=C(N/N=C/c1cccc(Cl)c1Cl)Nc1ccc(Oc2ccnc3[nH]ccc23)c(F)c1	–	–	–	–	IC50 (HepG2; hepg2): Not Active; IC50 (A549; a549): Not Active; IC50 (PC-3; pc-3): Not Active; IC50 (MCF7; mcf7): Not Active
CN(C)CCn1cccc1/C=N/NC(=O)Nc1ccc(Oc2ccnc3[nH]ccc23)c(F)c1	8.98	–	1.6	–	IC50 (A549; a549): Not Active
O=C(N/N=C/c1cccn1CCCN1CCCCC1)Nc1ccc(Oc2ccnc3[nH]ccc23)cc1	3.69	1.56	3.58	4.69	–
O=C(N/N=C/c1ccc(O)c(Br)c1)Nc1ccc(Oc2ccnc3[nH]ccc23)c(F)c1	1.36	9.25	28.6	8.23	–
COc1ccc(/C=N/NC(=O)Nc2ccc(Oc3ccnc4[nH]ccc34)c(F)c2)c(OC)c1OC	2.99	1.45	8.97	0.134	–
COc1ccc(/C=N/NC(=O)Nc2ccc(Oc3ccnc4[nH]ccc34)cc2)c(OC)c1OC	2.96	3.34	27.6	–	IC50 (MCF7; mcf7): Not Active
CCN(CC)CCn1cccc1/C=N/NC(=O)Nc1ccc(Oc2ccnc3[nH]ccc23)cc1	5.88	3.57	1.37	–	–
COc1cc(/C=N/NC(=O)Nc2ccc(Oc3ccnc4[nH]ccc34)c(F)c2)cc(OC)c1OC	–	34.1	–	21.9	IC50 (HepG2; hepg2): Not Active; IC50 (PC-3; pc-3): Not Active
